According to ChEMBL document CHEMBL1140227, “Histone deacetylase inhibitors through click chemistry” (J Med Chem, 2008):

Assays:
Assay type in all cases: functional
SW-620 = test: Growth inhibition of human SW620 cells at 10 uM relative to control; conditions: values are per cent of control
Outline: (§1)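 Single-dose NCI human tumour cell line screen, run by the NIH. Percent inhibition of cell line growth was calculated by comparison with untreated samples.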

cells [1] = conditions: Homo sapiens, Cancer cell lines
MDA-MB-231 = test: Growth inhibition of human MDA-MB-231 cells at 10 uM relative to control; conditions: values are per cent of control
Outline: (§2)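 Single-dose preliminary screen in the NCI human cancer cell line panel, run by the NIH. Percent inhibition of cell line growth was calculated by comparison with untreated samples.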

NCI-H226 = test: Growth inhibition of human NCI-H226 cells at 10 uM relative to control; conditions: values are per cent of control; outline: as §2
KM12 = test: Growth inhibition of human KM12 cells at 10 uM relative to control; conditions: values are per cent of control; outline: as §2
HCT-15 = test: Growth inhibition of human HCT15 cells at 10 uM relative to control; conditions: values are per cent of control; outline: as §2
HT-29 = test: Growth inhibition of human HT-29 cells at 10 uM relative to control; conditions: values are per cent of control; outline: as §2
NCI-H23 = test: Growth inhibition of human NCI-H23 cells at 10 uM relative to control; conditions: values are per cent of control; outline: as §2
SF-295 = test: Growth inhibition of human SF295 cells at 10 uM relative to control; conditions: values are per cent of control; outline: as §2
cells [2] = conditions: Homo sapiens, Cancer cell lines; remark: listed apart in the source
MDA-MB-435 = test: Growth inhibition of human MDA-MB-435 cells at 10 uM relative to control; conditions: values are per cent of control; outline: as §2
HCT-116 = test: Growth inhibition of human HCT116 cells at 10 uM relative to control; conditions: values are per cent of control; outline: as §2
cells [3] = conditions: Homo sapiens, Cancer cell lines; remark: listed apart in the source
Malme-3M = test: Growth inhibition of human MALME-3M cells at 10 uM relative to control; conditions: values are per cent of control; outline: as §2
[4] = Growth inhibition of human RPMI8266 cells at 10 uM relative to control; conditions: values are per cent of control; outline: as §2
NCI-H522 = test: Growth inhibition of human NCI-H522 cells at 10 uM relative to control; conditions: values are per cent of control; outline: as §2
CAKI-1 = test: Growth inhibition of human Caki1 cells at 10 uM relative to control; conditions: values are per cent of control; outline: as §2
M14 = test: Growth inhibition of human M14 cells at 10 uM relative to control; conditions: values are per cent of control; outline: as §2
OVCAR-4 = test: Growth inhibition of human OVCAR4 cells at 10 uM relative to control; conditions: values are per cent of control; outline: as §2
786-0 = test: Growth inhibition of human 786-0 cells at 10 uM relative to control; conditions: values are per cent of control; outline: as §2
SN12C = test: Growth inhibition of human SN12C cells at 10 uM relative to control; conditions: values are per cent of control; outline: as §2
COLO 205 = test: Growth inhibition of human COLO205 cells at 10 uM relative to control; conditions: values are per cent of control; outline: as §2
CCRF-CEM = test: Growth inhibition of human CCRF-CEM cells at 10 uM relative to control; conditions: values are per cent of control; outline: as §2
cells [5] = conditions: Homo sapiens, Cancer cell lines; remark: listed apart in the source
SK-MEL-2 = test: Growth inhibition of human SK-MEL-2 cells at 10 uM relative to control; conditions: values are per cent of control; outline: as §2
HCC 2998 = test: Growth inhibition of human HCC2998 cells at 10 uM relative to control; conditions: values are per cent of control; outline: as §2
SK-OV-3 = test: Growth inhibition of human SKOV3 cells at 10 uM relative to control; conditions: values are per cent of control; outline: as §2
EKVX = test: Growth inhibition of human EKVX cells at 10 uM relative to control; conditions: values are per cent of control; outline: as §2
cells [6] = conditions: Homo sapiens, Cancer cell lines; remark: listed apart in the source
OVCAR-8 = test: Growth inhibition of human OVCAR8 cells at 10 uM relative to control; conditions: values are per cent of control; outline: as §2
OVCAR-3 = test: Growth inhibition of human OVCAR-3 cells at 10 uM relative to control; conditions: values are per cent of control; outline: as §2
MCF7 = test: Growth inhibition of human MCF7 cells at 10 uM relative to control; conditions: values are per cent of control; outline: as §2
BT-549 = test: Growth inhibition of human BT549 cells at 10 uM relative to control; conditions: values are per cent of control; outline: as §2
U-251 = test: Growth inhibition of human U251 cells at 10 uM relative to control; conditions: values are per cent of control; outline: as §1
T47D = test: Growth inhibition of human T47D cells at 10 uM relative to control; conditions: values are per cent of control; outline: as §1
UACC-62 = test: Growth inhibition of human UACC62 cells at 10 uM relative to control; conditions: values are per cent of control; outline: as §1
SNB-75 = test: Growth inhibition of human SNB75 cells at 10 uM relative to control; conditions: values are per cent of control; outline: as §1
DU-145 = test: Growth inhibition of human DU145 cells at 10 uM relative to control; conditions: values are per cent of control; outline: as §2
A498 = test: Growth inhibition of human A498 cells at 10 uM relative to control; conditions: values are per cent of control; outline: as §2
LOX IMVI = test: Growth inhibition of human LOXIMVI cells at 10 uM relative to control; conditions: values are per cent of control; outline: as §2
IGROV-1 = test: Growth inhibition of human IGROV1 cells at 10 uM relative to control; conditions: values are per cent of control; outline: as §2
TK-10 = test: Growth inhibition of human TK10 cells at 10 uM relative to control; conditions: values are per cent of control; outline: as §1
ACHN = test: Growth inhibition of human ACHN cells at 10 uM relative to control; conditions: values are per cent of control; outline: as §2
SK-MEL-5 = test: Growth inhibition of human SK-MEL-5 cells at 10 uM relative to control; conditions: values are per cent of control; outline: as §2
HOP-62 = test: Growth inhibition of human HOP62 cells at 10 uM relative to control; conditions: values are per cent of control; outline: as §2
NCI/ADR-RES = test: Growth inhibition of human NCI/ADR-RES cells at 10 uM relative to control; conditions: values are per cent of control; outline: as §2
SF-268 = test: Growth inhibition of human SF268 cells at 10 uM relative to control; conditions: values are per cent of control; outline: as §2
SK-MEL-28 = test: Growth inhibition of human SK-MEL-28 cells at 10 uM relative to control; conditions: values are per cent of control; outline: as §2
HL-60(TB) = test: Growth inhibition of human HL-60(TB) cells at 10 uM relative to control; conditions: read-out: INH
Outline: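 Single-dose cell line screen run by the NCI (NIH) in its human cancer cell line panel, which includes the leukemia line HL-60(TB). Percent growth inhibition was calculated by comparison with untreated samples.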

MOLT-4 = test: Growth inhibition of human MOLT4 cells at 10 uM relative to control; conditions: values are per cent of control; outline: as §2
SNB-19 = test: Growth inhibition of human SNB19 cells at 10 uM relative to control; conditions: values are per cent of control; outline: as §2
MDA-MB-468 = test: Growth inhibition of human MDA-MB-468 cells at 10 uM relative to control; conditions: values are per cent of control; outline: as §2
Melanoma cell = test: cells; conditions: Homo sapiens
PC-3 = test: Growth inhibition of human PC3 cells at 10 uM relative to control; conditions: values are per cent of control; outline: as §2
Leukemia cell = test: cells; conditions: Homo sapiens
UO-31 = test: Growth inhibition of human UO31 cells at 10 uM relative to control; conditions: values are per cent of control; outline: as §1
UACC-257 = test: Growth inhibition of human UACC257 cells at 10 uM relative to control; conditions: values are per cent of control; outline: as §1
NCI-H322M = test: Growth inhibition of human NCI-H322M cells at 10 uM relative to control; conditions: values are per cent of control; outline: as §2
HOP-92 = test: Growth inhibition of human HOP92 cells at 10 uM relative to control; conditions: values are per cent of control; outline: as §2
OVCAR-5 = test: Growth inhibition of human OVCAR5 cells at 10 uM relative to control; conditions: values are per cent of control; outline: as §2
A549 = test: Growth inhibition of human A549 cells at 10 uM relative to control; conditions: values are per cent of control; outline: as §2
SF-539 = test: Growth inhibition of human SF539 cells at 10 uM relative to control; conditions: values are per cent of control; outline: as §2
K562 = test: Growth inhibition of human K562 cells at 10 uM relative to control; conditions: values are per cent of control; outline: as §2
NCI-H460 = test: Growth inhibition of human NCI-H460 cells at 10 uM relative to control; conditions: values are per cent of control; outline: as §2

O=C(/C=C/c1cn(CCc2ccccc2)nn1)NO showed a growth, % of control at 10 µM (SW-620) of 31.1%, an inhibition at 10 µM (cells [1]) of 58% and a growth, % of control at 10 µM (MDA-MB-231) of 60.3%. The growth, % of control at 10 µM (NCI-H226) was 76.5%, the growth, % of control at 10 µM (KM12) was 67.8% and the growth, % of control at 10 µM (HCT-15) was 75.8%. It also gave a growth, % of control at 10 µM (HT-29) of 56.9%, a growth, % of control at 10 µM (NCI-H23) of 68.4% and a growth, % of control at 10 µM (SF-295) of 51.8%. It also gave an inhibition at 10 µM (cells [2]) of 48%, a growth, % of control at 10 µM (MDA-MB-435) of 21.9% and a growth, % of control at 10 µM (HCT-116) of 5.49%. It also gave a growth percent at 10 µM (cells [3]) of 46%, a growth, % of control at 10 µM (Malme-3M) of 15.9% and a growth, % of control at 10 µM [4] of 1.76%. For the same molecule, the growth, % of control at 10 µM (NCI-H522) was 27.7%, the growth, % of control at 10 µM (CAKI-1) was 52.9% and the growth, % of control at 10 µM (M14) was 44.7%. For the same molecule, the growth, % of control at 10 µM (OVCAR-4) was 77.5%, the growth, % of control at 10 µM (786-0) was 26.3% and the growth, % of control at 10 µM (SN12C) was 64.8%. The growth, % of control at 10 µM (COLO 205) was 53.9%, the growth, % of control at 10 µM (CCRF-CEM) was 7.44% and the inhibition at 10 µM (cells [5]) was 45%. It also gave a growth, % of control at 10 µM (SK-MEL-2) of 45.8%, a growth, % of control at 10 µM (HCC 2998) of 69.2% and a growth, % of control at 10 µM (SK-OV-3) of 57%. The growth, % of control at 10 µM (EKVX) was 44.6%, the growth percent at 10 µM (cells [6]) was 40% and the growth, % of control at 10 µM (OVCAR-8) was 26.5%. For the same molecule, the growth, % of control at 10 µM (OVCAR-3) was 61.3%, the growth, % of control at 10 µM (MCF7) was 63.7% and the growth, % of control at 10 µM (BT-549) was 78%. The growth, % of control at 10 µM (U-251) was 40.7%, the growth, % of control at 10 µM (T47D) was 32.8% and the growth, % of control at 10 µM (UACC-62) was 18.1%. The growth, % of control at 10 µM (SNB-75) was 35.1%, the growth, % of control at 10 µM (DU-145) was 35.5% and the growth, % of control at 10 µM (A498) was 52.4%. For the same molecule, the growth, % of control at 10 µM (LOX IMVI) was 44.9%, the growth, % of control at 10 µM (IGROV-1) was 44.6% and the growth, % of control at 10 µM (TK-10) was 57.7%. It also gave a growth, % of control at 10 µM (ACHN) of 29.3%, a growth, % of control at 10 µM (SK-MEL-5) of 35.5% and a growth, % of control at 10 µM (HOP-62) of 13.3%. For the same molecule, the growth, % of control at 10 µM (NCI/ADR-RES) was -13.7%, the growth, % of control at 10 µM (SF-268) was 57.2% and the growth, % of control at 10 µM (SK-MEL-28) was 42.6%. For the same molecule, the growth, % of control at 10 µM (HL-60(TB)) was -10.7%, the growth, % of control at 10 µM (MOLT-4) was 3.77% and the growth, % of control at 10 µM (SNB-19) was 90%. For the same molecule, the growth, % of control at 10 µM (MDA-MB-468) was 56%, the inhibition at 10 µM (Melanoma cell) was 33% and the growth, % of control at 10 µM (PC-3) was 37.2%. It also gave an inhibition at 10 µM (Leukemia cell) of 7%, a growth, % of control at 10 µM (UO-31) of 37.4% and a growth, % of control at 10 µM (UACC-257) of 19.5%. The growth, % of control at 10 µM (NCI-H322M) was 66%, the growth, % of control at 10 µM (HOP-92) was -9.64% and the growth, % of control at 10 µM (OVCAR-5) was 23.5%. For the same molecule, the growth, % of control at 10 µM (A549) was 54.2%, the growth, % of control at 10 µM (SF-539) was 72.8% and the growth, % of control at 10 µM (K562) was 30.5%. It also gave a growth, % of control at 10 µM (NCI-H460) of 62.5%.
